Laboratory results reported in article PMC5808564 (ChemMedChem, 2017).
Values joined by “and” are separate entries in the source; they are usually repeats but may differ in a detail not shown here. Equal entries are not always repeated. Where two headings read alike, the source gives them in different places.

Assays:
[1] = target: T1, human HK 4 (human glucokinase, hGlk) (Homo sapiens, UniProt P35557); test: Specificity assay against human glucokinase; format: biochemical; details: for inhibition at 10 µM: read-out: % hGlk inhibition (10 μM); for % hGlk inhibition (10 μM): 10 μM compound, BLD = below level of detection
T1 sequence (P35557 1-465): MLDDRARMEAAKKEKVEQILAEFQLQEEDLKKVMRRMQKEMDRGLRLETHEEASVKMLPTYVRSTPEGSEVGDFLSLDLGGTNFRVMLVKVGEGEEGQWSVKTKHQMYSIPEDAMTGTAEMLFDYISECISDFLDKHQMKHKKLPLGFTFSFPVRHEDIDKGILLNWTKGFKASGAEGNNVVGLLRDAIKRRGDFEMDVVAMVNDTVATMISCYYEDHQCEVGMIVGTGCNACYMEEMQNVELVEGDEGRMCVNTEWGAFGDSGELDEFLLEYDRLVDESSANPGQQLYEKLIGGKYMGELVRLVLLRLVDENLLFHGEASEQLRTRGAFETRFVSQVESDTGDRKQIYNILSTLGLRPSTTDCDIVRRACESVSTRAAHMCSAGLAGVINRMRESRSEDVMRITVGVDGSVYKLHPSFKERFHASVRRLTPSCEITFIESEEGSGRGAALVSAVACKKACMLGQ
Summary of the method: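 Uses human hexokinase 4 (glucokinase; GenBank BC001890). Activity is read through a coupled reaction in which glucose-6-phosphate dehydrogenase converts the glucose-6-phosphate formed to 6-phosphogluconate. The coincident NADPH formation is followed at 340 nm.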

[2] = target: recombinant T. brucei hexokinase 1 (rTbHK1) (Trypanosoma brucei, UniProt Q38C42); test: biochemical; format: biochemical
IMR-90 human cells = test: Human cell line toxicity testing; format: cell-based
[3] = test system: T. brucei bloodstream form (BSF) parasites (cell line 90-13, a 427 strain); test: microbe, parasite or virus in culture; format: cell-based, Trypanosoma brucei; details: for inhibition at 10 µM: Trypanosoma brucei, A-427, read-out: % T. brucei BSF growth inhibition (10 μM), 10 μM compound; for inhibition at 10 µM / % T. brucei BSF growth inhibition (10 μM): BLD = below level of detection; for % T. brucei BSF growth inhibition (10 μM): 10 μM compound; for T. brucei BSF potency (LD50 ± SEM): 3-day growth, n ≥ 3
[4] = Homo sapiens, IMR-90, read-out: IMR90 toxicity (EC50)
[5] = read-out: IMR90 toxicity (EC50), IMR-90 cells, 44-46 h
[6] = read-out: rTbHK1 potency (IC50 ± SEM), average of n ≥ 3 experiments

Row | Structure (SMILES) | inhibition at 10 µM [1] [%] | IC50 [2] [µM] | EC50 (IMR-90 human cells; [4]) [µM] | inhibition at 10 µM [3] [%] | % hGlk inhibition (10 μM) [1] | EC50 (IMR-90 human cells; [5]) [µM] | % T. brucei BSF growth inhibition (10 μM) [3] | IC50 [2, 6] [µM] | T. brucei BSF potency (LD50 ± SEM) [3] | rTbHK1 enzymatic potency (in words) [2] | activity on whole T. brucei BSF parasites (in words) [3]
1 | CN(C)c1cccc(-c2cc(C(=O)O)c(NC(=O)c3ccc(C(C)(C)C)cc3)cc2Cl)c1 [Compound 4m] | 43.7 ± 4.1 | 4 ± 0.32 | > 25 | 82.8 ± 0.2 | – | – | – | – | – | – | –
2 | CC(C)(C)c1ccc(C(=O)Nc2cc(Cl)c(-c3cccnc3)cc2C(=O)O)cc1 [Compound 4t] | – | – | – | – | 16.7 ± 1.2% | > 25 | 57.7 ± 14.2% | – | – | – | –
3 | CN(C)c1ccc(-c2cc(C(=O)O)c(NC(=O)c3ccc(C(C)(C)C)cc3)cc2Cl)cc1 [Compound 4l] | – | – | – | – | 27.8 ± 1.7% | > 25 | 58.0 ± 4.0% | > 10 | 6.0 ± 0.2 µM | – | –
4 | CC(C)(C)c1ccc(C(=O)Nc2cc(Cl)c(-c3cccs3)cc2C(=O)O)cc1 [Compound 4u] | 12.5 ± 1.3 | 0.47 ± 0.15 | > 25 | 69.1 ± 5.8 | – | – | – | – | – | – | –
5 | Cc1cc(C(=O)O)c(NC(=O)c2ccc(C(C)(C)C)cc2)cc1Cl [Compound 4c, 2-(4-tert-Butylbenzamido)-4-chloro-5-methylbenzoic acid] | 12.5 ± 4.8 | 2.7 ± 0.18 | > 25 | 97.5 ± 0.6 | – | – | – | – | – | – | –
6 | CC(C)(C)c1ccc(C(=O)Nc2cc(Cl)c(-c3ccccc3F)cc2C(=O)O)cc1 [Compound 4p] | – | – | – | – | 24.5 ± 2.5% | > 25 | 92.8 ± 2.0% | 2.08 ± 0.07 | 5.2 ± 0.9 µM | – | –
7 | CC(C)(C)c1ccc(C(=O)Nc2cc(Cl)c(-n3cccn3)cc2C(=O)O)cc1 [Compound 4cc] | – | – | – | – | 8.7 ± 4.4% | > 25 | 22.5 ± 12.3% | 2.8 ± 0.2 | > 10.0 µM | – | –
8 | CC(C)(C)c1ccc(C(=O)Nc2cc(Cl)c(-n3ccnc3)cc2C(=O)O)cc1 [Compound 4dd] | – | – | – | – | 1.7 ± 3.2% | > 25 | 16.4 ± 13.3% | > 10 | – | – | –
9 | Cc1ccc(-c2cc(C(=O)O)c(NC(=O)c3ccc(C(C)(C)C)cc3)cc2Cl)cc1 [Compound 4g] | – | – | – | – | 15.7 ± 3.0% | > 25 | 81.4 ± 5.6% | 2.78 ± 0.03 | 3.2 ± 1.6 µM | – | –
10 | CC(C)(C)c1ccc(C(=O)Nc2cc(Cl)c(-c3ccoc3)cc2C(=O)O)cc1 [Compound 4x] | – | – | – | – | 3.1 ± 2.8% | > 25 | 73.7 ± 3.7% | 0.51 ± 0.06 | 4.2 ± 0.4 µM | – | –
11 | CC(C)(C)c1ccc(C(=O)Nc2cc(Cl)c(-n3cccc3)cc2C(=O)O)cc1 [Compound 4aa] | – | – | – | – | 15.8 ± 3.0% | > 25 | 73.6 ± 1.0% | 3 ± 0.2 | 6.9 ± 2.1 µM | – | –
12 | CC(C)(C)c1ccc(C(=O)Nc2cc(Cl)c(-c3ccc4c(c3)OCCO4)cc2C(=O)O)cc1 [Compound 4y] | 26.6 ± 0.4 | 0.6 ± 0.09 | > 25 | 98 ± 1.2 | – | – | – | – | – | – | –
13 | CC(C)(C)c1ccc(C(=O)Nc2cc(Cl)c(-c3ccco3)cc2C(=O)O)cc1 [Compound 4w] | 10.4 ± 2.1 | 0.42 ± 0.02 | > 25 | 59 ± 8.2 | – | – | – | – | – | – | –
14 | COc1cccc(-c2cc(C(=O)O)c(NC(=O)c3ccc(C(C)(C)C)cc3)cc2Cl)c1 [Compound 4j] | – | – | – | – | 13.8 ± 1.9% | > 25 | 92.2 ± 2.9% | 0.88 ± 0.01 | 1.5 µM and 1.5 ± 0.3 µM | – | –
15 | CC(C)(C)c1ccc(C(=O)Nc2cc(Cl)c(C3CC3)cc2C(=O)O)cc1 [Compound 4e] | – | – | – | – | BLD | > 25 | 43.4 ± 16.8% | 6.7 ± 0.38 | – | – | –
16 | Cc1ccccc1-c1cc(C(=O)O)c(NC(=O)c2ccc(C(C)(C)C)cc2)cc1Cl [Compound 4h] | – | – | – | – | 16.6 ± 2.3% | > 25 | 65.2 ± 0.2% | – | – | – | –
17 | CC(C)(C)c1ccc(C(=O)Nc2cc(Cl)c(-c3nnn[nH]3)cc2C(=O)O)cc1 [Compound 4ee] | 1.6 ± 0.5 | 0.14 ± 0.002 | > 25 | – | – | – | BLD | – | – | – | –
18 | Cn1nnc(-c2cc(C(=O)O)c(NC(=O)c3ccc(C(C)(C)C)cc3)cc2Cl)n1 [Compound 4ff] | – | – | – | – | 14.0 ± 4.1% | > 25 | BLD | > 10 | – | lacked enzymatic potency | failed to inhibit BSF parasite growth
19 | CCc1cc(C(=O)O)c(NC(=O)c2ccc(C(C)(C)C)cc2)cc1Cl [Compound 4d, 2-(4-tert-Butylbenzamido)-4-chloro-5-ethylbenzoic acid] | 0.7 ± 1.4 | 7.4 ± 0.15 | > 25 | – | – | – | BLD | – | – | – | –
20 | CC(C)(C)c1ccc(C(=O)Nc2cc(Cl)c(-c3ccsc3)cc2C(=O)O)cc1 [Compound 4v] | 24.8 ± 1 | 0.33 ± 0.03 | > 25 | 68.5 ± 2.1 | – | – | – | – | – | – | –
21 | CC(C)(C)c1ccc(C(=O)Nc2cc(Cl)c(-c3ccc[nH]3)cc2C(=O)O)cc1 [Compound 4bb] | 6.1 ± 0.1 | 0.5 ± 0.05 | > 25 | 57 ± 7.1 | – | – | – | – | – | – | –
22 | COc1ccccc1-c1cc(C(=O)O)c(NC(=O)c2ccc(C(C)(C)C)cc2)cc1Cl [Compound 4k] | – | – | – | – | 18.8 ± 2.4% | > 25 | 90.7 ± 0.9% | 4.6 ± 0.32 | 2.0 ± 0.2 µM | – | –
23 | COc1ccc(-c2cc(C(=O)O)c(NC(=O)c3ccc(C(C)(C)C)cc3)cc2Cl)cc1 [Compound 4i] | – | – | – | – | 22.2 ± 1.6% | > 25 | 82.5 ± 7.1% | 1.72 ± 0.09 | 3.1 ± 0.2 µM | – | –
24 | CC(C)(C)c1ccc(C(=O)Nc2cc(Cl)c(-c3ccncc3)cc2C(=O)O)cc1 [Compound 4s] | – | – | – | – | 15.1 ± 3.2% | > 25 | 99.7 ± 1.4% | > 10 | 3.5 ± 0.6 µM | – | –
25 | CC(C)(C)c1ccc(C(=O)Nc2cc(Cl)c(-c3cccc(F)c3)cc2C(=O)O)cc1 [Compound 4o] | – | – | – | – | 16.1 ± 8.7% | > 25 | 93.7 ± 2.6% | 4.6 ± 0.32 | 1.8 ± 0.3 µM | – | –
26 | CC(C)(C)c1ccc(C(=O)Nc2cc(Cl)c(-c3ccc4c(c3)OCO4)cc2C(=O)O)cc1 [Compound 4z] | – | – | – | – | 23.9 ± 2.5% | > 25 | 89.8 ± 1.1% | 3.9 ± 0.1 | 3.0 ± 0.3 µM | – | –
27 | CC(C)(C)c1ccc(C(=O)Nc2cc(Cl)c(-c3ccc(F)cc3)cc2C(=O)O)cc1 [Compound 4n] | – | – | – | – | 15.1 ± 2.6% | > 25 | 76.7 ± 10.4% | 2.44 ± 0.08 | 3.1 ± 0.7 µM | – | –
